A selection: hits, their analogues and other compounds. The true share with any hit is near 5.1%.
ERb coact inh – blocks coactivator binding to human estrogen receptor beta; TR-FRET ER-beta LBD / SRC1-Cy5 peptide binding; receptor agonist-loaded with 1 µM estradiol; inhibition, % at 25.6 µM; actives 1.3% (n = 86,000); Q92731;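 active = compounds whose percent inhibition of the receptor-coactivator binding signal exceeds about 50% in the single-dose screen, limit read from the data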;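 also: 0% = receptor plus peptide wells without compound and 100% = peptide-only wells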
SF-1 act – activators of human nuclear receptor SF-1; Q13285; activation, % at 10 µM; CHO-K1 Gal4-SF-1 LBD luciferase reporter; % increase over DMSO SF-1-specific signal; actives 1.9% (n = 65,000);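 active = activation above the mean activation of all tested compounds plus 3 SD, cut at about 50% in these data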
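material = CHO-K1 cells with Gal4–hSF-1 LBD chimera plus Gal4-driven luciferase | compound = 10 µM single point, 1% DMSO | incubation = 20 h compound exposure at 37 °C after 1 h cell settling | measured by = SteadyLite luciferase luminescence | evaluation = percent activation relative to DMSO median and mock-transfected background | control set = DMSO negative control and −SF1 background wells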
BAP1 block – human BAP1 deubiquitinase inhibition; recombinant BAP1, Ub-AMC hydrolysis fluorescence kinetic; stronger effect = lower value; calls only at 20 µM; actives 0.48% (n = 72,000);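 active = activity remaining at or below 50% of control, provided the compound also passes the data quality filters; inactive = the rest, including low values that fail the filters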;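 also: 100% = DMSO wells rate and 0% = substrate alone blank rate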
ERa coact pot – enhances coactivator binding to human estrogen receptor alpha. TR-FRET ERalpha-LBD/SRC-Cy5 coactivator binding, 2 h; 100 = basal binding, no effect. coactivator binding (% of control), % at 25.6 µM. actives 1.3% (n = 86,000); in the data active = activity above about 200%;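 also: binding measured in presence of low estradiol as agonist stimulus; 0% = peptide alone without receptor and 100% = receptor with peptide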
Target sequence (P03372 whole entry, looked up, the tested form may be a part): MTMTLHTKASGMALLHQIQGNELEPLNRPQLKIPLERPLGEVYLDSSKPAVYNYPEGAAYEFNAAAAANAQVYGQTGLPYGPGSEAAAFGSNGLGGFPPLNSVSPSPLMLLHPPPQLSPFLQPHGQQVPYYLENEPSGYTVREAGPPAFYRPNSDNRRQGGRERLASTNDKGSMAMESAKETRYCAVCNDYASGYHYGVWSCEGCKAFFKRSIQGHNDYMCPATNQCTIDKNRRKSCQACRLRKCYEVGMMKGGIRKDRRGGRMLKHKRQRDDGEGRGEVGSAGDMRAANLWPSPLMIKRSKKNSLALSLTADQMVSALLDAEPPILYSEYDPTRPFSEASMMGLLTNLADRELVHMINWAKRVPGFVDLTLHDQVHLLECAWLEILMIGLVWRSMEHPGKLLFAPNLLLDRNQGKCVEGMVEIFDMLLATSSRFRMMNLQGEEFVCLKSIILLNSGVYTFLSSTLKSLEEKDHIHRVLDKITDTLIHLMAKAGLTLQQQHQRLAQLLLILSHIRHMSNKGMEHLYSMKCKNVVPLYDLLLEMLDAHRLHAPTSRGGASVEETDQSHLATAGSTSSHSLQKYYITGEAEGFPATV
RORa activator – activates the human nuclear receptor RORA; actives 1.5% (n = 65,000); activation, % at 10 µM; CHO-K1 Gal4-RORA LBD luciferase reporter, luminescence; percent increase over mock-subtracted basal signal; P35398;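 active = activation above the mean of all tested compounds plus 3 SD, cut at about 49% in these data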;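 also: 0% = DMSO-treated RORA cells and 100% = added signal equal to DMSO minus mock-transfected cells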
ERa SRC1 inh – ER-alpha (human) coactivator binding inhibition; P03372; TR-FRET ER-alpha LBD / SRC-1 peptide, estradiol-bound; actives 1.7% (n = 86,000); inhibition, % at 25.6 µM; in the data active = inhibition above about 50%;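 also: 0% = receptor plus peptide control and 100% = peptide only without receptor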
BAP1 inh conf – confirmation of human BAP1 enzyme inhibitors | shares compounds with BAP1 block | purified BAP1, Ub-ethyl ester hydrolysis, HPLC; stronger effect = lower value | % of control activity, % at 20 µM | actives 8% (n = 310);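 active = percent of control activity at or below 60%; inconclusive = HPLC trace unusable from injection failure or solvent front hiding peaks; inactive = the rest, plus ubiquitin peak ratio over a set limit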
* marks the source's active call; other numbers are inactive results; i = inactive; ? = inconclusive; / = no result shown; + = active, no number; [ ] = another dose, or the depositor's remark.

SMILES | ERb coact inh | SF-1 act | BAP1 block | ERa coact pot | RORa activator | ERa SRC1 inh | BAP1 inh conf
O=C(Nc1nc(-c2cccs2)cs1)c1ccc(S(=O)(=O)N2CCCCC2)cc1 | -4 | -9 | + | 235* | 4 | -2 | 89
N#Cc1c(NC(=O)CSc2nnnn2C2CCCCC2)sc2c1CCCC2 | -6 | 0 | + | 128 | 13 | 1 | 62
Cc1ccc(NC(=O)c2c(NC(=O)c3ccccc3)sc3c2CCC(C)C3)cc1 (configuration not stated) | / | / | i | / | / | / | /
COc1ccc(N(CC(=O)Nc2ccc(F)c(Cl)c2)S(=O)(=O)c2c(C)noc2C)cc1 | -6 | 1 | + | 90 | -18 | -4 | 153
Cc1ccc(Cn2nnc3c(=O)[nH]c(C4CCN(S(=O)(=O)c5ccc(F)cc5)CC4)nc32)cc1 | 5 | -6 | / | 107 | -11 | 0 | /
COc1ccc2c(=O)c(-c3ccc4c(c3)OCCO4)coc2c1 | / | / | i | / | / | / | /
COC(=O)C(NC(=O)C(c1ccccc1)c1ccccc1)C12CC3CC(CC(C3)C1)C2 (configuration not stated) | / | / | i | / | / | / | /
O=C(CSc1nc2c(c(C(F)(F)F)n1)CCc1ccccc1-2)NCc1ccccc1 | -1 | / | / | 159 | / | -12 | /
Cc1ccc(O)c(N=CC2=C(O)c3ccccc3C2=O)c1 | 32 | 21 | + | 44 | 19 | 26 | 117
O=C(COc1ccc(Cl)cc1)Nc1nnc(-c2ccc3c(c2)CCCC3)o1 | 5 | 35 | + | 130 | -5 | -1 | i
O=C(O)c1cccc(NC(=O)C2CCCO2)c1 (configuration not stated) | -1 | / | / | 112 | / | 8 | /
CCc1ccc(NC(=O)c2cc3nc(-c4ccccc4)cc(C)n3n2)cc1 | / | / | i | / | / | / | /
Cc1noc(C)c1C(=O)NCc1ccco1 | 7 | 1 | i | 97 | -15 | -12 | /
CC1CCN(S(=O)(=O)c2ccc(NC(=O)Cn3nnc(-c4ccccc4F)n3)cc2)CC1 | 62*[fluorescence artefact?] | 11 | + | 102 | 53* | 86*[fluorescence artefact?] | 135
CC1CCN(S(=O)(=O)c2ccc3c(c2)C(=O)c2cc(S(=O)(=O)N4CCC(C)CC4)ccc2-3)CC1 | / | / | i | / | / | / | /
CCc1nc(SCC(=O)Nc2c(C)nn(C)c2C)c2cnn(-c3ccccc3)c2n1 | 16 | / | / | 93 | / | 48 | /
O=C(Cn1c(=O)n(Cc2ccccc2)c(=O)c2ccccc21)NCc1ccco1 | 8 | / | / | 120 | / | 6 | /
c1ccc(-c2cn3c(n2)SCC3)cc1 | -1 | / | i | 103 | / | -8 | /
O=C(CSc1nnc(-c2ccc(F)cc2)o1)Nc1ccc(S(=O)(=O)N2CCCCCC2)cc1 | 7 | 0 | + | 132 | -10 | 21 | 152
COc1cccc(NC(=O)c2ccccc2-c2nc(-c3ccc(Cl)cc3)no2)c1 | -26 | 3 | + | 129 | -20 | -23 | ?
CCOC(=O)c1c(NC(=O)c2nn(CC)cc2Br)c(C#N)nn1-c1ccccc1 | -11 | -7 | + | 129 | 13 | -10 | 99
O=C1C2C3C=CC(C3)C2C(=O)N1c1ccncc1 (configuration not stated) | -5 | -27 | i | 118 | 6 | 0 | /
CCCCn1c2c(c3ccccc31)CCc1nonc1-2 | -8 | 9 | + | 98 | -12 | -3 | 51*
O=C(NCc1ccco1)c1c[nH]c2ccc(S(=O)(=O)N3CCOCC3)cc2c1=O | 9 | -19 | i | 74 | -4 | 13 | /
CCOC(=O)N1CCN(S(=O)(=O)c2ccc(C(=O)Nc3sc4c(c3C#N)CCC4)cc2)CC1 | 8 | 74* | + | 134 | -3 | 6 | 97
O=C(OCCN1C(=O)c2cccc3c(N4CCOCC4)ccc(c23)C1=O)c1ccccc1Br | / | / | i | / | / | / | /
C=CCn1c(CCNC(=O)c2ccccc2F)nnc1SCC(=O)Nc1nc(C)cs1 | -5 | 9 | + | 124 | 1 | -15 | 113
Clc1ccccc1CSc1ncccn1 | 1 | 3 | i | 103 | 0 | 19 | /
CCOC(=O)CSc1nc2cc(OC)ccc2cc1C#N | 38 | 104* | + | 347*[fluorescence artefact?] | 68* | 13 | 118

Bioassay records from PubChem.
